Among the data in ChEMBL document CHEMBL1177869, “Synthesis and dual PPARalpha/delta agonist effects of 1,4-disubstituted 1,2,3-triazole analogues of GW 501516” (Eur J Med Chem, 2010) are EC50 and Activity values, retold here.

Molecules are shown by their SMILES. Calls of active or inactive are those of the source. The calls are words filed in the database; no cut-off is given here.

Experiment [1] can be described thus: Induction of [14C]-oleic acid oxidation in human differentiated skeletal muscle cells assessed as accumulation of oxidized [14C]-oleic acid after 4 hrs by liquid scintillation counting. The class given is functional. In short, it runs like this:
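Human skeletal muscle myoblasts grown to 70-80% confluence, then differentiated 7 days (DMEM 5.5 mM glucose, 2% FCS, 25 pM insulin). Compound at five concentrations from day 3 (96 h). [1-14C]oleic acid (1 μCi/mL, 100 μM) in DPBS with 10 mM HEPES and 1 mM L-carnitine, 4 h at 37 °C. Filter-trapped CO2 counted by scintillation, normalized to protein. EC50 by non-linear regression. GW 501516 positive control.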

Experiment [2] has as its target T1, Peroxisome proliferator-activated receptor delta (Homo sapiens) (UniProt Q03181).
T1 sequence (whole entry): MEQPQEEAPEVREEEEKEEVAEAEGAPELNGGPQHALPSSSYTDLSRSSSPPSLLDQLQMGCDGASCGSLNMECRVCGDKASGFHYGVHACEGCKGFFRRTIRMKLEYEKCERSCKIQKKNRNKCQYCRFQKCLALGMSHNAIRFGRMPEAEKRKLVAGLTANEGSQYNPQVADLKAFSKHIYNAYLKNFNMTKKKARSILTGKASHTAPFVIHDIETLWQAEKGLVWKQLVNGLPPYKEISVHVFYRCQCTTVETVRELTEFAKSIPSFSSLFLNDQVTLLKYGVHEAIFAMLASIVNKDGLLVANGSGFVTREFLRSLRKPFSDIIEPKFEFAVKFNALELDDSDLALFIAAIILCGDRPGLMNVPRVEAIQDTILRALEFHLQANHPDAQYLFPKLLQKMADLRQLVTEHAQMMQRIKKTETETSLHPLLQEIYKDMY
Briefly: Agonist activity at human PPARdelta ligand binding domain expressed in COS-1 cells co-transfected with Gal4 at 10 uM by luciferase reporter gene assay. The class given is cell-based. In short, it runs like this: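 COS-1 cells in DMEM with 10% inactivated FBS, 37 °C, 5% CO2, plated 1 day before lipofectamine transfection. Per well: 320 ng (UAS)5-tk-LUC reporter, 640 ng empty pGL3 basic, 30 ng pSG5-GAL4-hPPAR (α, δ or γ). Compound 10 μM (DMSO negative control) added 5 h post-transfection. Cells kept 24 h, then lysed for luciferase read-out.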
On the technique in general: Reporter assays use an easily measured gene product as a stand-in for the process of interest.

The target of experiment [3] is T2, Peroxisome proliferator-activated receptor gamma (Homo sapiens) (UniProt P37231).
T2 sequence (whole entry): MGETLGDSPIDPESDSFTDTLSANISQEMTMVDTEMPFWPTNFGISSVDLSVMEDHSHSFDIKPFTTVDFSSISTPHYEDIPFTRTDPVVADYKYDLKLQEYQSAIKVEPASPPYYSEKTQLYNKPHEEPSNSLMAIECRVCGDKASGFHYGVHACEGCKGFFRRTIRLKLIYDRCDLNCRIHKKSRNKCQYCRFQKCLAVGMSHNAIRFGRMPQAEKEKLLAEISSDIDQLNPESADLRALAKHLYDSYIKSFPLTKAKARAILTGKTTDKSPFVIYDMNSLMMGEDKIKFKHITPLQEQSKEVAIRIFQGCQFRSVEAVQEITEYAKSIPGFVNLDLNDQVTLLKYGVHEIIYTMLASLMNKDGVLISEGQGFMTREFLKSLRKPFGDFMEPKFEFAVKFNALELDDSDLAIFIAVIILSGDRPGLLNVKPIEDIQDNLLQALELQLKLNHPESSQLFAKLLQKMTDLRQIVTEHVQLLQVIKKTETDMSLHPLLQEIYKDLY
Briefly: Agonist activity at human PPARgamma ligand binding domain expressed in COS-1 cells co-transfected with Gal4 at 10 uM by luciferase reporter gene assay. The class given is cell-based. In outline:
(§1)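 COS-1 cells in DMEM with 10% inactivated FBS, 37 °C, 5% CO2, plated 1 day before lipofectamine transfection. Per well: 320 ng (UAS)5-tk-LUC reporter, 640 ng empty pGL3 basic, 30 ng pSG5-GAL4-hPPAR (α, δ or γ). Compound 10 μM (DMSO negative control) added 5 h post-transfection. Cells kept 24 h, then lysed for luciferase read-out. Positive controls: EHA for PPARα, GW 501516 for PPARδ.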

For experiment [4], the target named is T3, Peroxisome proliferator-activated receptor alpha (Homo sapiens) (UniProt Q07869).
T3 sequence (whole entry): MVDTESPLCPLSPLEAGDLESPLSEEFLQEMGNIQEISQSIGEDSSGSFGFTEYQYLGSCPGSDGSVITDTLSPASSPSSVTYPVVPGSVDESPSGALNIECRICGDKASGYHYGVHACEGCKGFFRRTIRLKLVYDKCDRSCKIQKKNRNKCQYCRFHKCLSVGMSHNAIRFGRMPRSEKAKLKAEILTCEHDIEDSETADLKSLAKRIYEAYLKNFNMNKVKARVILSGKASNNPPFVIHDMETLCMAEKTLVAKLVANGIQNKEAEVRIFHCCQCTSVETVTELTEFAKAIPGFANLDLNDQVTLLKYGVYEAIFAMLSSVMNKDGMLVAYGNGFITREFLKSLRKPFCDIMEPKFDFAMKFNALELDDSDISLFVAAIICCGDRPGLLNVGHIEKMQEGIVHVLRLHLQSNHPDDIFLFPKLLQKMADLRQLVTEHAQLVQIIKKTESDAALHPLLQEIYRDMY
The experiment is described as follows: Agonist activity at human PPARalpha ligand binding domain expressed in COS-1 cells co-transfected with Gal4 at 10 uM by luciferase reporter gene assay. The class given is cell-based. In short, it runs like this: as §1

Regarding `Cc1cc(SCc2cn(-c3ccc(OC(F)(F)F)cc3)nn2)ccc1OCC(=O)O`, the EC50 in experiment [1] came out at 10 nM.

`Cc1cc(SCc2cn(-c3ccc(C(F)(F)F)c(F)c3)nn2)ccc1OCC(=O)O`: the outcome in experiment [2] and in experiment [4] was Active. The outcome in experiment [3] was inactive. In addition, the EC50 in experiment [1] was 0.85 nM.

With `Cc1cc(SCc2cn(-c3ccc(C(F)(F)F)cc3)nn2)ccc1OCC(=O)O`, in experiment [1], the EC50 was 1.8 nM.

Consider `Cc1cc(SCc2cn(-c3ccc(OC(F)(F)F)c(F)c3)nn2)ccc1OCC(=O)O`, for which the concentration for a half-maximal effect (EC50) in experiment [1] is 1.4 nM.

`Cc1cc(SCc2sc(-c3ccc(C(F)(F)F)cc3)nc2C)ccc1OCC(=O)O` [GW501516]: in experiment [1], the concentration giving a half-maximal response (EC50) turned out to be 0.07 nM.

`Cc1cc(SCc2cn(-c3ccc(OC(F)(F)F)c(Cl)c3)nn2)ccc1OCC(=O)O`: the result in experiment [2] and in experiment [4] was Active. In addition, the outcome in experiment [3] was inactive. The concentration giving a half-maximal response (EC50) in experiment [1] worked out at 12 nM.

The term EC50 denotes the concentration that produces a half-maximal response.
